In ChEMBL document CHEMBL1146536, “Pochonins A-F, new antiviral and antiparasitic resorcylic acid lactones from Pochonia chlamydosporia var. catenulata” (J Nat Prod, 2003):
Active and inactive are the calls of the source. The rule behind the calls is not given here.

Test system: Human alphaherpesvirus 1
Assay: Antiviral activity against HSV1 F infected in african green monkey Vero cells assessed as reduction of virus-induced cytopathic effect by cellular replication assay
Format: functional, organism-based
Settings: not given
Method in brief: (§1)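 HSV1 strain F replication in Vero cells, 0.1 nM to 125 µM. IC50 is the concentration reducing viral cytopathic effect by 50%; Tox50 is the concentration reducing cell viability by 50%. SI = Tox50/IC50.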
For C[C@H]1CCCC(=O)CCC/C=C/c2cc(O)cc(O)c2C(=O)O1 [ZEARALENONE], the Activity was “inactive”. With C[C@H]1CCCC(=O)CCCCCc2cc(O)cc(O)c2C(=O)O1 (stereo in doubt; 19) the Activity was “inactive”. For C[C@H]1CCC[C@H](O)CCCCCc2cc(O)cc(O)c2C(=O)O1, the Activity was “inactive”. In the case of C[C@@H]1C/C=C/CC/C=C/C(=O)Cc2c(Cl)c(O)cc(O)c2C(=O)O1 [POCHONIN D], the Activity is reported as “inactive”. For COc1cc(O)c2c(c1)/C=C/CCC[C@H](O)CCC[C@H](C)OC2=O, the Activity was “inactive”. In the case of C[C@H]1CCCC(=O)CCCCCc2cc(O)cc(O)c2C(=O)O1 (stereo in doubt; 16), the Activity is reported as “inactive”.

Same assay, conditions: Human alphaherpesvirus 1, F, Vero
Work on C[C@H]1C[C@H](O)C(Cl)/C=C\C=C\C(=O)Cc2c(Cl)c(O)cc(O)c2C(=O)O1 (stereo not given in full) [POCHONIN C] yielded an IC50 of 6000 nM. In the case of C[C@H]1C[C@H]2O[C@@H]2CC/C=C/C(=O)Cc2c(Cl)c(O)cc(O)c2C(=O)O1 [POCHONIN A], the IC50 is reported as 2000 nM. Work on C[C@H]1C/C=C/C(O)C/C=C/C(=O)Cc2c(Cl)c(O)cc(O)c2C(=O)O1 (stereo not given in full) [POCHONIN E] yielded an IC50 of 1500 nM. For C[C@@H]1C[C@H]2O[C@@H]2/C=C\C=C\C(=O)Cc2c(Cl)c(O)cc(O)c2C(=O)O1 [RADICICOL], the IC50 was 200 nM. With CC/C=C\[C@H](O)[C@H](O)C1=C(C)C(=O)[C@]2(O1)C(=O)N[C@@](OC)(C(=O)c1ccccc1)[C@@H]2O [PSEUROTIN A] the IC50 was 50000 nM. Compound C[C@H]1C[C@H]2O[C@@H]2C[C@H](O)/C=C/C(=O)Cc2c(Cl)c(O)cc(O)c2C(=O)O1 [POCHONIN B] has an IC50 of 10000 nM. C[C@@H]1C[C@H]2O[C@@H]2CC/C=C/C(=O)Cc2cc(O)cc(O)c2C(=O)O1 [MONOCILLIN III] showed an IC50 of 400 nM. For C[C@H]1C[C@H]2O[C@@H]2CCCCC(=O)Cc2c(Cl)c(O)cc(O)c2C(=O)O1 [TETRAHYDROMONORDEN], the IC50 was 1500 nM.

Same assay, conditions: vero
C[C@H]1CCC[C@@H](O)CCCCCc2cc(O)cc(O)c2C(=O)O1 (stereo in doubt; 17) [TALERANOL] gave an IC50 of 1500 nM. With C[C@H]1CCC[C@@H](O)CCCCCc2cc(O)cc(O)c2C(=O)O1 (stereo in doubt; 21) [TALERANOL] the IC50 was 15000 nM.

Test system: not listed separately
Assay: Selectivity index, ratio of cytotoxicity against african green monkey Vero cells to IC50 for HSV1 F
Format: toxicity, cell-based
Settings: read-out: Selectivity Index
Method in brief: as §1
CC/C=C\[C@H](O)[C@H](O)C1=C(C)C(=O)[C@]2(O1)C(=O)N[C@@](OC)(C(=O)c1ccccc1)[C@@H]2O [PSEUROTIN A] showed a selectivity ratio of 6. For C[C@@H]1C[C@H]2O[C@@H]2CC/C=C/C(=O)Cc2cc(O)cc(O)c2C(=O)O1 [MONOCILLIN III], the selectivity ratio was 7.5.

Test system: Vero
Assay: Cytotoxicity against african green monkey Vero cells by crystal violet staining
Format: cell-based
Settings: chlorocebus sabaeus
For C[C@@H]1C[C@H]2O[C@@H]2/C=C\C=C\C(=O)Cc2c(Cl)c(O)cc(O)c2C(=O)O1 [RADICICOL], the Activity was “Toxic”.

Test system: Vero
Assay: Cytotoxicity against african green monkey Vero cells at 2.5 uM by crystal violet staining
Format: cell-based
Settings: chlorocebus sabaeus
For C[C@@H]1C/C=C/CC/C=C/C(=O)Cc2c(Cl)c(O)cc(O)c2C(=O)O1 [POCHONIN D], the Activity was “Toxic”.

Test system: Vero
Assay: Cytotoxicity against african green monkey Vero cells at 10 uM by crystal violet staining
Format: cell-based
Settings: chlorocebus sabaeus
In the case of C[C@H]1C/C=C/CC/C=C/C(=O)Cc2cc(O[C@@H]3O[C@H](CO)[C@@H](O)[C@H]3O)cc(O)c2C(=O)O1 [MONOCILLIN II GLYCOSIDE], the Activity is reported as “Toxic”.

Test system: Eimeria tenella
Assay: Antiparasitic activity against Eimeria tenella Houghton infected in PCKC at 10 ppm treated 2 hrs postinfection by MMDA assay
Format: functional, organism-based
Settings: not given
Method in brief: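 Confluent primary chicken kidney cell monolayers (DMEM or RPMI with 10% FBS, glutamine, essential amino acids; 37 °C, 5% CO2) in 96-well plates infected with E. tenella Houghton; compounds added 2 h post infection at 200, 10, 1, 0.1 ppm. Stopped 120 h post infection; monolayer disruption scored microscopically or by crystal violet after MeOH fixation (2 full, 1 weak, 0 none).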
For C[C@H]1C[C@H]2O[C@@H]2CC/C=C/C(=O)Cc2c(Cl)c(O)cc(O)c2C(=O)O1 [POCHONIN A], the Activity was “Active”. In the case of C[C@@H]1C[C@H]2O[C@@H]2/C=C\C=C\C(=O)Cc2c(Cl)c(O)cc(O)c2C(=O)O1 [RADICICOL], the Activity is reported as “Active”. For CC/C=C\[C@H](O)[C@H](O)C1=C(C)C(=O)[C@]2(O1)C(=O)N[C@@](OC)(C(=O)c1ccccc1)[C@@H]2O [PSEUROTIN A], the Activity was “Active”. For C[C@H]1C[C@H]2O[C@@H]2CCCCC(=O)Cc2c(Cl)c(O)cc(O)c2C(=O)O1 [TETRAHYDROMONORDEN], the Activity was “Active”.

Test system: Eimeria tenella
Assay: Antiparasitic activity against Eimeria tenella Houghton infected in PCKC at 1 ppm treated 2 hrs postinfection by MMDA assay
Format: functional, organism-based
Settings: not given
Method in brief: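 Primary chicken kidney cell monolayers grown to confluence with 10% FBS, glutamine and essential amino acids at 37 °C, 5% CO2, in 96-well plates. They were infected with E. tenella Houghton, and test samples were added 2 h post infection. Tested at 200, 10, 1 and 0.1 ppm; stopped at 120 h. Monolayer integrity was read microscopically or by MeOH fixation and crystal violet. Scored as full, weak, none or cytotoxic.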
For C[C@@H]1C[C@H]2O[C@@H]2/C=C\C=C\C(=O)Cc2c(Cl)c(O)cc(O)c2C(=O)O1 [RADICICOL], the Activity was “inactive”. With C[C@H]1C[C@H]2O[C@@H]2CCCCC(=O)Cc2c(Cl)c(O)cc(O)c2C(=O)O1 [TETRAHYDROMONORDEN] the Activity was “inactive”.

Test system: Neospora caninum
Assay: Antiparasitic activity against Neospora caninum NC-1 infected in african green monkey Vero cells treated 2 hrs postinfection by MMDA assay
Format: functional, organism-based
Settings: not given
For C[C@@H]1C/C=C/CC/C=C/C(=O)Cc2c(Cl)c(O)cc(O)c2C(=O)O1 [POCHONIN D], the Activity was “inactive”. In the case of C[C@H]1C[C@H](O)C(Cl)/C=C\C=C\C(=O)Cc2c(Cl)c(O)cc(O)c2C(=O)O1 (stereo not given in full) [POCHONIN C], the Activity is reported as “inactive”. For C[C@H]1C[C@H]2O[C@@H]2CC/C=C/C(=O)Cc2c(Cl)c(O)cc(O)c2C(=O)O1 [POCHONIN A], the Activity was “inactive”. In the case of C[C@H]1C/C=C/C(O)C/C=C/C(=O)Cc2c(Cl)c(O)cc(O)c2C(=O)O1 (stereo not given in full) [POCHONIN E], the Activity is reported as “inactive”. In the case of C[C@@H]1C[C@H]2O[C@@H]2/C=C\C=C\C(=O)Cc2c(Cl)c(O)cc(O)c2C(=O)O1 [RADICICOL], the Activity is reported as “inactive”. In the case of CC/C=C\[C@H](O)[C@H](O)C1=C(C)C(=O)[C@]2(O1)C(=O)N[C@@](OC)(C(=O)c1ccccc1)[C@@H]2O [PSEUROTIN A], the Activity is reported as “inactive”. In the case of C[C@H]1C[C@H]2O[C@@H]2C[C@H](O)/C=C/C(=O)Cc2c(Cl)c(O)cc(O)c2C(=O)O1 [POCHONIN B], the Activity is reported as “inactive”. For C[C@@H]1C[C@H]2O[C@@H]2CC/C=C/C(=O)Cc2cc(O)cc(O)c2C(=O)O1 [MONOCILLIN III], the Activity was “inactive”. For C[C@H]1C[C@H]2O[C@@H]2CCCCC(=O)Cc2c(Cl)c(O)cc(O)c2C(=O)O1 [TETRAHYDROMONORDEN], the Activity was “inactive”. With C[C@H]1C/C=C/CC/C=C/C(=O)Cc2cc(O[C@@H]3O[C@H](CO)[C@@H](O)[C@H]3O)cc(O)c2C(=O)O1 [MONOCILLIN II GLYCOSIDE] the Activity was “inactive”.

Biological target: T1, Estrogen receptor beta (Homo sapiens, UniProt Q92731)
T1 sequence (Q92731 whole entry): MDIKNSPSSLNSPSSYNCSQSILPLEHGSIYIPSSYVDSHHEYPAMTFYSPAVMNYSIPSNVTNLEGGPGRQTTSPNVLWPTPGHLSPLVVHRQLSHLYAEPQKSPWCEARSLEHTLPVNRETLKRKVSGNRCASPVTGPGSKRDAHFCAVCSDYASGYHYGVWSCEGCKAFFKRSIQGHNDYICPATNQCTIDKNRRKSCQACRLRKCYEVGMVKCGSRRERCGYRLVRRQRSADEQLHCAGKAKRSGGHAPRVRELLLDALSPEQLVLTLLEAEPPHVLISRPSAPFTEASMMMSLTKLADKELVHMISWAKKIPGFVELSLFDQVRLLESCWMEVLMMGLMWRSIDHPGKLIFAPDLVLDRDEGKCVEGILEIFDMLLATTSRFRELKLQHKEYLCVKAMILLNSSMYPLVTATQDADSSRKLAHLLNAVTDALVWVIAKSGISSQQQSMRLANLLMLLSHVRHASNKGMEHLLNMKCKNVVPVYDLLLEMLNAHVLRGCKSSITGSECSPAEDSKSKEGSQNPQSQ
Assay: Agonist activity at ERbeta by fluorescence polarization assay
Format: functional
Settings: not given
C[C@H]1CCCC(=O)CCC/C=C/c2cc(O)cc(O)c2C(=O)O1 [ZEARALENONE] gave an EC50 of 110 nM. Compound C[C@H]1CCCC(=O)CCCCCc2cc(O)cc(O)c2C(=O)O1 (stereo in doubt; 19) [ZEARALANONE] has an EC50 of 660 nM. With COc1cc(O)c2c(c1)/C=C/CCC[C@H](O)CCC[C@H](C)OC2=O the Activity was “inactive”. Work on C[C@H]1CCCC(=O)CCCCCc2cc(O)cc(O)c2C(=O)O1 (stereo in doubt; 16) [ZEARALANONE] yielded an EC50 of 38 nM.

Biological target: T1, Estrogen receptor beta
Assay: Agonist activity at ERbeta up to 10 uM by fluorescence polarization assay
Format: functional
Settings: not given
In the case of C[C@@H]1C/C=C/CC/C=C/C(=O)Cc2c(Cl)c(O)cc(O)c2C(=O)O1 [POCHONIN D], the Activity is reported as “inactive”. With C[C@H]1C[C@H](O)C(Cl)/C=C\C=C\C(=O)Cc2c(Cl)c(O)cc(O)c2C(=O)O1 (stereo not given in full) [POCHONIN C] the Activity was “inactive”. For C[C@H]1C[C@H]2O[C@@H]2CC/C=C/C(=O)Cc2c(Cl)c(O)cc(O)c2C(=O)O1 [POCHONIN A], the Activity was “inactive”. With C[C@H]1C/C=C/C(O)C/C=C/C(=O)Cc2c(Cl)c(O)cc(O)c2C(=O)O1 (stereo not given in full) [POCHONIN E] the Activity was “inactive”. With C[C@H]1C[C@H]2O[C@@H]2C[C@H](O)/C=C/C(=O)Cc2c(Cl)c(O)cc(O)c2C(=O)O1 [POCHONIN B] the Activity was “inactive”. In the case of C[C@@H]1C[C@H]2O[C@@H]2CC/C=C/C(=O)Cc2cc(O)cc(O)c2C(=O)O1 [MONOCILLIN III], the Activity is reported as “inactive”. With C[C@H]1C[C@H]2O[C@@H]2CCCCC(=O)Cc2c(Cl)c(O)cc(O)c2C(=O)O1 [TETRAHYDROMONORDEN] the Activity was “inactive”. With C[C@H]1C/C=C/CC/C=C/C(=O)Cc2cc(O[C@@H]3O[C@H](CO)[C@@H](O)[C@H]3O)cc(O)c2C(=O)O1 [MONOCILLIN II GLYCOSIDE] the Activity was “inactive”.

Test system: not listed separately
Assay: Cytotoxicity against PCKC by crystal violet staining
Set-up: species or system Gallus gallus
Settings: chicken
Method in brief: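 Uninfected compound-treated primary chicken kidney cells served as toxicity controls in the 120 h monolayer assay (200, 10, 1, 0.1 ppm). Viability judged microscopically or by crystal violet after 5 min MeOH fixation.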
With C[C@@H]1C/C=C/CC/C=C/C(=O)Cc2c(Cl)c(O)cc(O)c2C(=O)O1 [POCHONIN D] the Activity was “Toxic”. In the case of C[C@H]1C[C@H](O)C(Cl)/C=C\C=C\C(=O)Cc2c(Cl)c(O)cc(O)c2C(=O)O1 (stereo not given in full) [POCHONIN C], the Activity is reported as “Toxic”. For C[C@H]1C/C=C/C(O)C/C=C/C(=O)Cc2c(Cl)c(O)cc(O)c2C(=O)O1 (stereo not given in full) [POCHONIN E], the Activity was “Toxic”. In the case of C[C@@H]1C[C@H]2O[C@@H]2/C=C\C=C\C(=O)Cc2c(Cl)c(O)cc(O)c2C(=O)O1 [RADICICOL], the Activity is reported as “Toxic”. With C[C@H]1C[C@H]2O[C@@H]2C[C@H](O)/C=C/C(=O)Cc2c(Cl)c(O)cc(O)c2C(=O)O1 [POCHONIN B] the Activity was “Toxic”. With C[C@H]1C/C=C/CC/C=C/C(=O)Cc2cc(O[C@@H]3O[C@H](CO)[C@@H](O)[C@H]3O)cc(O)c2C(=O)O1 [MONOCILLIN II GLYCOSIDE] the Activity was “Toxic”.
